Laboratory results published in ChEMBL document CHEMBL3588757, “Structure-based design, synthesis and biological testing of piperazine-linked bis-epipodophyllotoxin etoposide analogs” (Bioorg Med Chem, 2015).
Calls of active or inactive are those of the source. The calls are words filed in the database; no cut-off is given here.

Columns and labels:
BT-549 = assay: Cytotoxicity against human BT549 cells assessed as cell growth at 10 uM; format: functional; conditions: read-out: Activity
SN12C = assay: Cytotoxicity against human SN12C cells assessed as cell growth at 10 uM; format: functional; conditions: read-out: Activity
NCI-H23 = assay: Cytotoxicity against human NCI-H23 cells assessed as cell growth at 10 uM; format: functional; conditions: read-out: Activity
HOP-62 = assay: Cytotoxicity against human HOP62 cells assessed as cell growth at 10 uM; format: functional; conditions: read-out: Activity
NCI-H226 = assay: Cytotoxicity against human NCI-H226 cells assessed as cell growth at 10 uM; format: functional; conditions: read-out: Activity
OVCAR-5 = assay: Cytotoxicity against human OVCAR5 cells assessed as cell growth at 10 uM; format: functional; conditions: read-out: Activity
UO-31 = assay: Cytotoxicity against human UO31 cells assessed as cell growth at 10 uM; format: functional; conditions: read-out: Activity
CAKI-1 = assay: Cytotoxicity against human Caki1 cells assessed as cell growth at 10 uM; format: functional; conditions: read-out: Activity
[1] = Cytotoxicity against etoposide-resistant human K/VP.5 cells assessed as cell growth inhibition after 72 hrs by MTS assay; format: functional, cell-based; conditions: K/VP.5, 72 h
Summary of the method: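 K/VP.5 cells are a K562-derived subline, 26-fold etoposide-resistant, with decreased topoisomerase IIα mRNA and protein. Cells were grown in suspension in αMEM with 10% fetal calf serum. Drugs were given from DMSO stocks, with final DMSO typically 0.4% or less. Read-out was MTS absorbance after 72 h. Typically nine concentrations were run in duplicate on two days. IC50 came from a four-parameter logistic fit.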

[2] = Cytotoxicity against human Hs578T cells assessed as cell growth at 10 uM; format: functional; conditions: Hs-578T, read-out: Activity
SK-MEL-2 = assay: Cytotoxicity against human SK-MEL-2 cells assessed as cell growth at 10 uM; format: functional; conditions: read-out: Activity
T47D = assay: Cytotoxicity against human T47D cells assessed as cell growth at 10 uM; format: functional; conditions: read-out: Activity
SF-295 = assay: Cytotoxicity against human SF295 cells assessed as cell growth at 10 uM; format: functional; conditions: read-out: Activity
MOLT-4 = assay: Cytotoxicity against human MOLT4 cells assessed as cell growth at 10 uM; format: functional; conditions: read-out: Activity
Malme-3M = assay: Cytotoxicity against human MALME-3M cells assessed as cell growth at 10 uM; format: functional; conditions: read-out: Activity
SNB-19 = assay: Cytotoxicity against human SNB19 cells assessed as cell growth at 10 uM; format: functional; conditions: read-out: Activity
UACC-62 = assay: Cytotoxicity against human UACC62 cells assessed as cell growth at 10 uM; format: functional; conditions: read-out: Activity
SK-MEL-28 = assay: Cytotoxicity against human SK-MEL-28 cells assessed as cell growth at 10 uM; format: functional; conditions: read-out: Activity
HCT-15 = assay: Cytotoxicity against human HCT15 cells assessed as cell growth at 10 uM; format: functional; conditions: read-out: Activity
MCF7 = assay: Cytotoxicity against human MCF7 cells assessed as cell growth at 10 uM; format: functional; conditions: read-out: Activity
HCC 2998 = assay: Cytotoxicity against human HCC2998 cells assessed as cell growth at 10 uM; format: functional; conditions: read-out: Activity
MDA-MB-468 = assay: Cytotoxicity against human MDA-MB-468 cells assessed as cell growth at 10 uM; format: functional; conditions: read-out: Activity
SK-MEL-5 = assay: Cytotoxicity against human SK-MEL-5 cells assessed as cell growth at 10 uM; format: functional; conditions: read-out: Activity
M14 = assay: Cytotoxicity against human M14 cells assessed as cell growth at 10 uM; format: functional; conditions: read-out: Activity
MDA-MB-231 = assay: Cytotoxicity against human MDA-MB-231/ATCC cells assessed as cell growth at 10 uM; format: functional; conditions: read-out: Activity
K562 [3] = assay: Relative resistance, ratio of IC50 for etoposide-resistant human K/VP.5 cells to IC50 for human K562 cells; format: functional
786-0 = assay: Cytotoxicity against human 786-0 cells assessed as cell growth at 10 uM; format: functional; conditions: read-out: Activity
NCI-H460 = assay: Cytotoxicity against human NCI-H460 cells assessed as cell growth at 10 uM; format: functional; conditions: read-out: Activity
COLO 205 = assay: Cytotoxicity against human COLO205 cells assessed as cell growth at 10 uM; format: functional; conditions: read-out: Activity
PC-3 = assay: Cytotoxicity against human PC3 cells assessed as cell growth at 10 uM; format: functional; conditions: read-out: Activity
SNB-75 = assay: Cytotoxicity against human SNB75 cells assessed as cell growth at 10 uM; format: functional; conditions: read-out: Activity
HOP-92 = assay: Cytotoxicity against human HOP92 cells assessed as cell growth at 10 uM; format: functional; conditions: read-out: Activity
SF-268 = assay: Cytotoxicity against human SF268 cells assessed as cell growth at 10 uM; format: functional; conditions: read-out: Activity
SK-OV-3 = assay: Cytotoxicity against human SKOV3 cells assessed as cell growth at 10 uM; format: functional; conditions: read-out: Activity
RXF 393 = assay: Cytotoxicity against human RXF393 cells assessed as cell growth at 10 uM; format: functional; conditions: read-out: Activity
OVCAR-8 = assay: Cytotoxicity against human OVCAR8 cells assessed as cell growth at 10 uM; format: functional; conditions: read-out: Activity
[4] = Cytotoxicity against human NCI-ADR-RES cells assessed as cell growth at 10 uM; format: functional; conditions: read-out: Activity
RPMI-8226 = assay: Cytotoxicity against human RPMI8226 cells assessed as cell growth at 10 uM; format: functional; conditions: read-out: Activity
U-251 = assay: Cytotoxicity against human U251 cells assessed as cell growth at 10 uM; format: functional; conditions: read-out: Activity
MDA-MB-435 = assay: Cytotoxicity against human MDA-MB-435 cells assessed as cell growth at 10 uM; format: functional; conditions: read-out: Activity
K562 [5] = assay: Cytotoxicity against human K562 cells assessed as cell growth at 10 uM; format: functional; conditions: read-out: Activity
A549 = assay: Cytotoxicity against human A549/ATCC cells assessed as cell growth at 10 uM; format: functional; conditions: read-out: Activity
ACHN = assay: Cytotoxicity against human ACHN cells assessed as cell growth at 10 uM; format: functional; conditions: read-out: Activity
UACC-257 = assay: Cytotoxicity against human UACC257 cells assessed as cell growth at 10 uM; format: functional; conditions: read-out: Activity
IGROV-1 = assay: Cytotoxicity against human IGROV1 cells assessed as cell growth at 10 uM; format: functional; conditions: read-out: Activity
[6] = biological target: DNA topoisomerase 2-alpha (Homo sapiens) (UniProt P11388); assay: Inhibition of full-length human recombinant topoisomerase 2-alpha-mediated decatenation activity of kDNA by ethidium bromide based gel-assay
CCRF-CEM = assay: Cytotoxicity against human CCRF-CEM cells assessed as cell growth at 10 uM; format: functional; conditions: read-out: Activity
DU-145 = assay: Cytotoxicity against human DU145 cells assessed as cell growth at 10 uM; format: functional; conditions: read-out: Activity
HL-60(TB) = assay: Cytotoxicity against human HL-60(TB) cells assessed as cell growth at 10 uM; format: functional; conditions: read-out: Activity
HCT-116 = assay: Cytotoxicity against human HCT116 cells assessed as cell growth at 10 uM; format: functional; conditions: read-out: Activity
KM12 = assay: Cytotoxicity against human KM12 cells assessed as cell growth at 10 uM; format: functional; conditions: read-out: Activity
NCI-H322M = assay: Cytotoxicity against human NCI-H322M cells assessed as cell growth at 10 uM; format: functional; conditions: read-out: Activity
[7] = biological target: DNA topoisomerase 2-alpha (Homo sapiens) (UniProt P11388); assay: Inhibition of full-length human recombinant topoisomerase 2-alpha mediated relaxation and cleavage of supercoiled pBR322 plasmid DNA to linear DNA by ethidium bromide staining based gel electrophoresis assay
Summary of the method: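 Recombinant full-length human topoisomerase IIα with supercoiled pBR322 DNA at 37 °C. Components mixed on ice before drug addition. Complexes trapped with SDS; products run on ethidium bromide gels. Linear DNA identified against a HindIII-linearized marker; repeated on three days.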

SF-539 = assay: Cytotoxicity against human SF539 cells assessed as cell growth at 10 uM; format: functional; conditions: read-out: Activity
HT-29 = assay: Cytotoxicity against human HT-29 cells assessed as cell growth at 10 uM; format: functional; conditions: read-out: Activity
OVCAR-4 = assay: Cytotoxicity against human OVCAR4 cells assessed as cell growth at 10 uM; format: functional; conditions: read-out: Activity
K562 [8] = assay: Cytotoxicity against human K562 cells assessed as cell growth inhibition after 72 hrs by MTS assay; format: functional, cell-based; conditions: K562, 72 h
SR = assay: Cytotoxicity against human SR cells assessed as cell growth at 10 uM; format: functional; conditions: read-out: Activity
TK-10 = assay: Cytotoxicity against human TK10 cells assessed as cell growth at 10 uM; format: functional; conditions: read-out: Activity
SW-620 = assay: Cytotoxicity against human SW620 cells assessed as cell growth at 10 uM; format: functional; conditions: read-out: Activity
OVCAR-3 = assay: Cytotoxicity against human OVCAR3 cells assessed as cell growth at 10 uM; format: functional; conditions: read-out: Activity
A498 = assay: Cytotoxicity against human A498 cells assessed as cell growth at 10 uM; format: functional; conditions: read-out: Activity

DNA topoisomerase 2-alpha (Homo sapiens), sequence (P11388 whole entry): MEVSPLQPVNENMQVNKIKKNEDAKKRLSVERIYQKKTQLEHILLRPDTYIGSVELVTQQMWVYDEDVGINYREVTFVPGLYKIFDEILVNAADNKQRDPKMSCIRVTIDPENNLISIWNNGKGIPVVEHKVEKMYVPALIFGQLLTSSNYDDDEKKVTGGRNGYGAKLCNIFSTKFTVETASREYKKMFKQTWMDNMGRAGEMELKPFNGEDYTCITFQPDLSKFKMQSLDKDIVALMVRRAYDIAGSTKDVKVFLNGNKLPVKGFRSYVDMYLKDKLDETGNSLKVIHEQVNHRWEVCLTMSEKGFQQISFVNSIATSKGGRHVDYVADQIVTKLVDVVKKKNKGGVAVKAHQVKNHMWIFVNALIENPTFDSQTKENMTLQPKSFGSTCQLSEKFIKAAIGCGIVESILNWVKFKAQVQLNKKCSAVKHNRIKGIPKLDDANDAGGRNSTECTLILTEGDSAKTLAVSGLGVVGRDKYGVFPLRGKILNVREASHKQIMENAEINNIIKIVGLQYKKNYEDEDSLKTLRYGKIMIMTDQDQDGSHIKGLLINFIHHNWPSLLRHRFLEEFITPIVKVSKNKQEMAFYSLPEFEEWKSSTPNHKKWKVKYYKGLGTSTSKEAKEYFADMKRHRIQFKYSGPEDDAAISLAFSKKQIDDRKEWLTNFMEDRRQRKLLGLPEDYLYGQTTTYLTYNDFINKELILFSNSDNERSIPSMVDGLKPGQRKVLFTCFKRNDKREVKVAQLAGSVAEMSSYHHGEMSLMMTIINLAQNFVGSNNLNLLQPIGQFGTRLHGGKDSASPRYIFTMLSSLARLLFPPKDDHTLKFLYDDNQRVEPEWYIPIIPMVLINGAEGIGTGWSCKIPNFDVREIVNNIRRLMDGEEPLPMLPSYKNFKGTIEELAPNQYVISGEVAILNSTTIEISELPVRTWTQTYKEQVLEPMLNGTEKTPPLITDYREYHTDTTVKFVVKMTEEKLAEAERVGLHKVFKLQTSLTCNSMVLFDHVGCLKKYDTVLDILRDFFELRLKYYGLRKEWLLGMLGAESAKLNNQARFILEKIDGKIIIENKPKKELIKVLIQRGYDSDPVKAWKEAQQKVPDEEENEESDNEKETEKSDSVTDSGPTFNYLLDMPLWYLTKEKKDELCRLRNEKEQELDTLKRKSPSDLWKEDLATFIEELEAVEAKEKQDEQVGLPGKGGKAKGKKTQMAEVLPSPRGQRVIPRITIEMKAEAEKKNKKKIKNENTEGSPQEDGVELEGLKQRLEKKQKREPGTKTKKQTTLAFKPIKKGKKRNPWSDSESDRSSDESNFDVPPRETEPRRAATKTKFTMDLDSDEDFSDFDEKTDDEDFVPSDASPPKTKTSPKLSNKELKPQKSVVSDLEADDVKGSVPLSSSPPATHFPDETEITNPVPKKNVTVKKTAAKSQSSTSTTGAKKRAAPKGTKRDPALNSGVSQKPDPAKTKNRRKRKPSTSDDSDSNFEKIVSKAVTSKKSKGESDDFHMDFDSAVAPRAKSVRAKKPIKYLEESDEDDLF

COc1cc([C@@H]2c3cc4c(cc3[C@@H](NC(=O)CN3CCN(CCCN5CCN(CC(=O)N[C@@H]6c7cc8c(cc7[C@@H](c7cc(OC)c(O)c(OC)c7)[C@H]7C(=O)OC[C@@H]76)OCO8)CC5)CC3)[C@H]3COC(=O)[C@H]23)OCO4)cc(OC)c1O
growth at 10 µM (BT-549): 69.6%
growth at 10 µM (SN12C): 57.8%
growth at 10 µM (NCI-H23): 84.2%
growth at 10 µM (HOP-62): 75.9%
growth at 10 µM (NCI-H226): 86%
growth at 10 µM (OVCAR-5): 102%
growth at 10 µM (UO-31): 93.1%
growth at 10 µM (CAKI-1): 97%
IC50 [1]: 7.5 µM
growth at 10 µM [2]: 95.2%
growth at 10 µM (SK-MEL-2): 101%
growth at 10 µM (T47D): 56.9%
growth at 10 µM (SF-295): 94.5%
growth at 10 µM (MOLT-4): 10.9%
growth at 10 µM (Malme-3M): 68.1%
growth at 10 µM (SNB-19): 59.3%
growth at 10 µM (UACC-62): 56.4%
growth at 10 µM (SK-MEL-28): 85.9%
growth at 10 µM (HCT-15): 98.6%
growth at 10 µM (MCF7): 26%
growth at 10 µM (HCC 2998): 97.8%
growth at 10 µM (MDA-MB-468): 93.8%
growth at 10 µM (SK-MEL-5): 77.6%
growth at 10 µM (M14): 95.4%
growth at 10 µM (MDA-MB-231): 93.9%
Ratio IC50 (K562 [3]): 14.2
growth at 10 µM (786-0): 95.9%
growth at 10 µM (NCI-H460): 24.3%
growth at 10 µM (COLO 205): 53.9%
growth at 10 µM (PC-3): 79.8%
growth at 10 µM (SNB-75): 66.8%
growth at 10 µM (HOP-92): 65.7%
growth at 10 µM (SF-268): 69.6%
growth at 10 µM (SK-OV-3): 96.7%
growth at 10 µM (RXF 393): 90.2%
growth at 10 µM (OVCAR-8): 95.5%
growth at 10 µM [4]: 103%
growth at 10 µM (RPMI-8226): 63.4%
growth at 10 µM (U-251): 45.1%
growth at 10 µM (MDA-MB-435): 88.6%
growth at 10 µM (K562 [5]): 61.9%
growth at 10 µM (A549): 47%
growth at 10 µM (ACHN): 92.5%
growth at 10 µM (UACC-257): 79.7%
growth at 10 µM (IGROV-1): 71.8%
inhibition [6]: Active
growth at 10 µM (CCRF-CEM): 12.8%
growth at 10 µM (DU-145): 83.5%
growth at 10 µM (HL-60(TB)): 26.7%
growth at 10 µM (HCT-116): 64.6%
growth at 10 µM (KM12): 87.9%
growth at 10 µM (NCI-H322M): 104%
Effect on topoisomerase 2-alpha DNA cleavage (qualitative) [7]: Dose-dependent effect
growth at 10 µM (SF-539): 77.8%
growth at 10 µM (HT-29): 89.5%
growth at 10 µM (OVCAR-4): 95.6%
IC50 (K562 [8]): 525 nM
growth at 10 µM (SR): 15.2%
growth at 10 µM (TK-10): 88.7%
growth at 10 µM (SW-620): 54.9%
growth at 10 µM (OVCAR-3): 98.2%
growth at 10 µM (A498): 65%
